Assay results taken from ChEMBL document CHEMBL4706647, “Development and optimization of halogenated vinyl sulfones as Nrf2 activators for the treatment of Parkinson's disease” (Eur J Med Chem, 2021).
Active and inactive are the calls of the source. No cut-off for these calls is given here.

Key:
[1] = Stability in human microsomes assessed as parent compound remaining after 30 mins; format: ADME, Microsome; conditions: read-out: Stabilty
[2] = Cytotoxicity against mouse BV-2 cells assessed cell viability at 0.3 uM measured after 6 hrs by Ez-cytox reagent based assay relative to control; conditions: read-out: Activity
Outline: (§1)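 BV-2 cells (1.0 × 10⁴/well) grown 24 h at 37 °C, 5% CO2, then treated 6 h at […]. Viability expressed as percent of control.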

[3] = Cytotoxicity against mouse BV-2 cells assessed cell viability at 1 uM measured after 6 hrs by Ez-cytox reagent based assay relative to control; conditions: read-out: Activity; outline: as §1
CYP2C19 = CYP2C19 (Homo sapiens, UniProt P33261); assay: Inhibition of CYP2C19 (unknown origin) assessed as residual activity; format: ADME
Chain of CYP2C19 (P33261 whole entry): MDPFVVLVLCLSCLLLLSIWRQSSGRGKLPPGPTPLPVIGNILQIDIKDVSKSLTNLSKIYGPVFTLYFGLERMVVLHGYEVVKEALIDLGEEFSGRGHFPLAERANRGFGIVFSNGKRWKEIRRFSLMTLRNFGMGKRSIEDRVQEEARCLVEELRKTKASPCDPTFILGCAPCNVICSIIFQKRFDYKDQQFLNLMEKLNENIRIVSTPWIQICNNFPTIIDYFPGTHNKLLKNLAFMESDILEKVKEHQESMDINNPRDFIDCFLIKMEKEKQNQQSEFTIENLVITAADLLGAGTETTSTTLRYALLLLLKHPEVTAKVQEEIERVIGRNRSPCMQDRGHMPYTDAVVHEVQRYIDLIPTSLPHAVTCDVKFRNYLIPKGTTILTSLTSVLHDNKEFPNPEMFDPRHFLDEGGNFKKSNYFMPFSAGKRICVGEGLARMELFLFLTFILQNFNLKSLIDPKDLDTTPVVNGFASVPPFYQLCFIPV

CYP2D6 = CYP2D6 (Homo sapiens, UniProt P10635); assay: Inhibition of CYP2D6 (unknown origin) assessed as residual activity; format: ADME
Chain of CYP2D6 (P10635 whole entry): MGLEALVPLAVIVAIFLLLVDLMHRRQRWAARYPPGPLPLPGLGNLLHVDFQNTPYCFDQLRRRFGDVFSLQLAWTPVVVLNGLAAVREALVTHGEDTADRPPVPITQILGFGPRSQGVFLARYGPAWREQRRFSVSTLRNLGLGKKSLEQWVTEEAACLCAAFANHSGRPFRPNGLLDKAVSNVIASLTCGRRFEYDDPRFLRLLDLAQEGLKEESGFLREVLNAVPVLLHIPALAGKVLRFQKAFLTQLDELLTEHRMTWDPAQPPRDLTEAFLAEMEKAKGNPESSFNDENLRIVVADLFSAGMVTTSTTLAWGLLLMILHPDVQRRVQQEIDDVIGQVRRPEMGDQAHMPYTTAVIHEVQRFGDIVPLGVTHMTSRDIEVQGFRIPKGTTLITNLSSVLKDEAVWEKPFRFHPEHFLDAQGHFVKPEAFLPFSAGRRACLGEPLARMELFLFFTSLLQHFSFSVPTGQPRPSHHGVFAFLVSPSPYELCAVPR

[4] = Stability in human plasma assessed as parent compound remaining after 30 mins by LC-MS/MS analysis; format: ADME, cell-free; conditions: read-out: Stabilty
[5] = target: Voltage-gated inwardly rectifying potassium channel KCNH2 (Homo sapiens, UniProt Q12809); assay: Inhibition of fluorescence tracer red binding to human ERG measured after 4 hrs by fluorescence polarization assay
Chain of Voltage-gated inwardly rectifying potassium channel KCNH2 (Q12809 whole entry): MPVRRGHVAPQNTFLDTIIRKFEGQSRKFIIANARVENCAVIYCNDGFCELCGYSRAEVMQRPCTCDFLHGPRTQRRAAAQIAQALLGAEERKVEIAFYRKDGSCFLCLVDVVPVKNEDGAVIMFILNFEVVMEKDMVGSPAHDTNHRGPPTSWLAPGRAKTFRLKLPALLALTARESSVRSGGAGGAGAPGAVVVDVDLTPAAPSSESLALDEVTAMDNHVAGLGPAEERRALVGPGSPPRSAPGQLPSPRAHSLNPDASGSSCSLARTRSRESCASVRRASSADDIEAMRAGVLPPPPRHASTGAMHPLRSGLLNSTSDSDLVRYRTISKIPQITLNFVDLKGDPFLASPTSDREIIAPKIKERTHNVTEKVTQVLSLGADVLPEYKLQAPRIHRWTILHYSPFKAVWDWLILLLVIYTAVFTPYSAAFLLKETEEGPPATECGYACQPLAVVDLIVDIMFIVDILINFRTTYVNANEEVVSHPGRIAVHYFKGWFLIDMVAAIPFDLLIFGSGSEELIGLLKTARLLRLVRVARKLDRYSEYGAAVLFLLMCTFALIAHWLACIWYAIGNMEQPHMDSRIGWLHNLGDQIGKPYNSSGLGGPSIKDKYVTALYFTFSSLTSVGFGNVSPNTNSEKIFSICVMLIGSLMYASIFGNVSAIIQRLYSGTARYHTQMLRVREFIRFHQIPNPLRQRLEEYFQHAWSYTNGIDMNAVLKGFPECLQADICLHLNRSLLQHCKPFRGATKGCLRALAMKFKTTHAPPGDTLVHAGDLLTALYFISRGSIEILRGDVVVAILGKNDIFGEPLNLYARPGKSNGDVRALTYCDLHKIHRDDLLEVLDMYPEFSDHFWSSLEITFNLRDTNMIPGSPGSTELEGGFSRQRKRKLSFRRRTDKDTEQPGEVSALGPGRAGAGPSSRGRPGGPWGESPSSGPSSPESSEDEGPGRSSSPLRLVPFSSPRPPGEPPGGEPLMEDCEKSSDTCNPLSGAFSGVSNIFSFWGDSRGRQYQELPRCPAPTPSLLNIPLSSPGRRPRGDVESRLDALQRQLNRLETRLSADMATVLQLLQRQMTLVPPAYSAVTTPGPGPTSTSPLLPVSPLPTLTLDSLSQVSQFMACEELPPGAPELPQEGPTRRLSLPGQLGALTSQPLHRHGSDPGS

[6] = target: T1, Nuclear factor erythroid 2-related factor 2 (Mus musculus) (UniProt Q60795); assay: Activation of Nrf2 in mouse BV-2 cells assessed as increase in nuclear Nrf2 levels after 6 hrs by Western blot analysis; format: cell-based; conditions: filed as activator, dose 0.02-10 µM
T1 sequence (whole entry): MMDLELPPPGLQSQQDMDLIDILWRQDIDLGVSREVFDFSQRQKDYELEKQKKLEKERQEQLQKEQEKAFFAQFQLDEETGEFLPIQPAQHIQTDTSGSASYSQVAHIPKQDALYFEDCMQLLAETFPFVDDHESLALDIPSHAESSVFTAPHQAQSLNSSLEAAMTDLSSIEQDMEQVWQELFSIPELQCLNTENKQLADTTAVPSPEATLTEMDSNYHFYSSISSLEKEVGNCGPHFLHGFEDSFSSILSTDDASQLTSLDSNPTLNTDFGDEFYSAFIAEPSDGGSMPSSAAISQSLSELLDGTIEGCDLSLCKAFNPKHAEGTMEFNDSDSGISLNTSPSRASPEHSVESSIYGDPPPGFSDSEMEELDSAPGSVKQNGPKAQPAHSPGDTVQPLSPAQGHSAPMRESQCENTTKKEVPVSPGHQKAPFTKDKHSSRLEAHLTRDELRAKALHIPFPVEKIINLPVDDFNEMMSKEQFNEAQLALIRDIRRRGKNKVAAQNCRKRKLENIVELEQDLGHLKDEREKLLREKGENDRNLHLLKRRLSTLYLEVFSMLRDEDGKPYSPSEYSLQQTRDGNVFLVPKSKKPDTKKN

[7] = target: T1, Nuclear factor erythroid 2-related factor 2 (Mus musculus); assay: Activation of Nrf2 in mouse BV-2 cells assessed as increase in Gclm mRNA expression after 6 hrs by RT-qPCR analysis; format: cell-based; conditions: filed as activator, dose 0.03-1 µM
Outline: (§2)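 BV-2 cells exposed to a range of concentrations for 6 h. Ho1, Gclc, Gclm and Sod1 mRNA quantified by RT-qPCR and expressed relative to vehicle-treated control. Mean ± SEM, n = 3; Student's t-test.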

[8] = target: T1, Nuclear factor erythroid 2-related factor 2 (Mus musculus); assay: Activation of Nrf2 in mouse BV-2 cells assessed as increase in Gclc mRNA expression at 1 uM after 6 hrs by RT-qPCR analysis relative to control; format: cell-based; conditions: filed as activator; outline: as §2
[9] = target: T1, Nuclear factor erythroid 2-related factor 2 (Mus musculus); assay: Activation of Nrf2 in mouse BV-2 cells assessed as increase in Gclm mRNA expression at 1 uM after 6 hrs by RT-qPCR analysis relative to control; format: cell-based; conditions: filed as activator; outline: as §2
[10] = target: T1, Nuclear factor erythroid 2-related factor 2 (Mus musculus); assay: Activation of Nrf2 in mouse BV-2 cells assessed as increase in GCLC expression at 10 uM after 6 hrs by Western blot analysis relative to control; format: cell-based; conditions: filed as activator
Outline: (§3)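 BV-2 microglia grown in RPMI-1640 with 10% FBS, penicillin-streptomycin and 2 mM L-glutamine at 37 °C, 5% CO2. Cells exposed to a range of concentrations for 6 h, then HO-1, GCLC, GCLM and SOD1 protein measured by Western blot. Band intensity normalized to β-actin and given as fold of vehicle control. Mean ± SEM, n = 3, three separate experiments.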

[11] = target: T1, Nuclear factor erythroid 2-related factor 2 (Mus musculus); assay: Activation of Nrf2 in mouse BV-2 cells assessed as increase in SOD1 expression at 10 uM after 6 hrs by Western blot analysis relative to control; format: cell-based; conditions: filed as activator; outline: as §3
[12] = target: T1, Nuclear factor erythroid 2-related factor 2 (Mus musculus); assay: Activation of Nrf2 in mouse BV-2 cells assessed as increase in HO1 expression after 6 hrs by Western blot analysis; format: cell-based; conditions: filed as activator, dose 0.02-10 µM; outline: as §3
[13] = target: T1, Nuclear factor erythroid 2-related factor 2 (Mus musculus); assay: Activation of Nrf2 in mouse BV-2 cells assessed as increase in SOD1 expression after 6 hrs by Western blot analysis; format: cell-based; conditions: filed as activator, dose 0.02-10 µM; outline: as §3
BV-2 [14] = assay: Antiinflammatory activity in mouse BV-2 cells assessed as inhibition of LPS-induced nitric oxide production preincubated for 6 hrs followed by LPS stimulation and measured after 24 hrs by griess assay; format: functional, cell-based; conditions: dose 0.01-3 µM, time 30.0 hrs
Outline: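 Nitrite in medium read by Griess reaction. BV-2 cells pretreated 6 h across a dose range, then given LPS for 24 h. Medium treated with 1% sulfanilamide in 5% phosphoric acid, then 0.1% N-1-naphthylethylenediamine, each 5 min at RT in the dark. A540 read and converted against a nitrite standard curve.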

BV-2 [15] = assay: Antiinflammatory activity in mouse BV-2 cells assessed as inhibition of LPS-induced TNFalpha production preincubated for 6 hrs followed by LPS stimulation and measured after 24 hrs by ELISA; format: functional, cell-based; conditions: dose 0.02-2 µM, time 30.0 hrs
Outline: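 BV-2 cells seeded in 12-well plates and pretreated 6 h with compound at […]. LPS then added for 24 h. TNF-α and IL-6 released into the medium quantified by ELISA. Mean ± SEM, n = 3, three separate experiments.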

Mus musculus [16] = assay: (§4) Neuroprotective activity in MPTP-induced C57BL/6 mouse model of Parkinson's disease assessed as reduction in time to turn at 30 mg/kg, po pretreated for 1 day followed by MPTP challenge and subsequent compound dosing for 2 days measured 6 days post MPTP challenge by vertical grid test; format: functional, organism-based; conditions: time 7.0 day
Outline: (§5)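 Male C57BL/6 mice, 10 weeks old, 23–26 g, n = 10 per group. Dosed 30 mg/kg p.o. for 3 consecutive days in 10% N-methyl-2-pyrrolidone/20% Tween-80 in water. On day 2, MPTP-HCl 20 mg/kg i.p. given four times at 2 h intervals. Coat-hanger (scored 1–5, test done twice) and vertical grid tests run 6 days after MPTP. Brains taken next day for anti-TH immunohistochemistry (1:1000, DAB).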

Mus musculus [17] = assay: Neuroprotective activity in MPTP-induced C57BL/6 mouse model of Parkinson's disease assessed as reduction in time to climb down at 30 mg/kg, po pretreated for 1 day followed by MPTP challenge and subsequent compound dosing for 2 days measured 6 days post MPTP challenge by vertical grid test; format: functional, organism-based; conditions: time 7.0 day; outline: as §5
Mus musculus [18] = assay: as §4, with “tyrosine hydroxylase-positive cell loss” for “time to turn”, “post-MPTP” for “post MPTP”, “immunohistochemistry analysis relative to control” for “vertical grid test”; format: functional; design: scale not given: the % may be the effect or the level left; conditions: time 7 day; outline: as §5
BV-2 [19] = assay: Inhibition of nitric oxide production in LPS-stimulated mouse BV-2 cells harboring Nrf2 siRNA at 100 nM cotreated with LPS for 24 hrs by griess assay

O=S(=O)(/C=C/c1ncccc1Cl)c1ccccc1Cl
remaining at 0.5 h [1]: 66%
viability at 6 h, 0.3 µM [2]: 100%
viability at 6 h, 1 µM [3]: 98.9%
activity (CYP2C19): 27.8%
activity (CYP2D6): 88%
remaining at 0.5 h [4]: 97%
IC50 [5]: 110 µM
Activity [6]: Dose-dependent effect
Activity [7]: Dose-dependent effect
fold change (FC) [8]: 2.6
fold change (FC) [9]: 6.9
fold change (FC) [10]: 8.5
fold change (FC) [11]: 6.6
Activity [12]: Dose-dependent effect
Activity [13]: Dose-dependent effect
inhibition (BV-2 [14]): Dose-dependent effect
inhibition (BV-2 [15]): Dose-dependent effect
Activity (Mus musculus [16]): Active
Activity (Mus musculus [17]): Active
activity (Mus musculus [18]): 65%
inhibition (BV-2 [19]): inactive
